Experimental data of several laboratories.
Lines come from different studies, so protocols differ.
Organism: Leishmania donovani
Observed: parasite growth

SMILES | assay | test system | setting | IC50
C[C@@H]1[C@H](O)[C@@H](C)/C=C/C=C/C=C/C=C/C=C/C=C/C=C/[C@H](O[C@@H]2O[C@H](C)[C@@H](O)[C@H](N)[C@@H]2O)C[C@@H]2O[C@](O)(C[C@@H](O)C[C@@H](O)[C@H](O)CC[C@@H](O)C[C@@H](O)CC(=O)O[C@H]1C)C[C@H](O)[C@H]2C(=O)O | resazurin |  | 72 h, promastigote | 0.57 µg/mL
COc1cc(NC(C)CCCN)c2ncccc2c1 (centres unmarked) | resazurin |  | promastigote | 19.9 µg/mL
CCC/C=C/c1cc2c(C=O)c(O)c(CC=C(C)C)cc2o1 | resazurin |  | 48 h, promastigote | 6.2 µg/mL
N=C(N)c1ccc(OCCCCCOc2ccc(C(=N)N)cc2)cc1 |  |  | promastigote | 651 nM
CCCCCCCCCCCCCCCCOP(=O)([O-])OCC[N+](C)(C)C |  |  | intracellular, amastigote | 1830 nM
COc1cc(NC(C)CCCNCCNCCNCCCC(C)Nc2cc(OC)cc3cccnc23)c2ncccc2c1.Cl.Cl (centres unmarked) | resazurin |  | promastigote | 2.99 µg/mL
Cc1cc(NC(=O)Nc2ccc3c(c2)OC(F)(F)O3)cc(C(F)(F)F)n1 |  |  | intracellular, amastigote | 860 nM
O=[N+]([O-])c1c(CS(=O)(=O)c2ccccc2)nc2c(Br)cc(Br)cn12 | MTT |  | 72 h, promastigote | 1800 nM
N=C(N)c1ccc(OCCCCCOc2ccc(C(=N)N)cc2)cc1 | resazurin |  | 48 h, promastigote | 1 µg/mL
c1ccc(CNc2nc(-c3ccccn3)nc3ccccc23)cc1 |  | THP-1 | intracellular, amastigote | 2170 nM
CCCCCCCCCCCCCCCCOP(=O)([O-])OCC[N+](C)(C)C |  |  | promastigote | 4230 nM
c1ccc(CN2CCN(c3nc(-c4ccccn4)nc4ccccc34)CC2)cc1 |  | THP-1 | intracellular, amastigote | 4200 nM
N=C(N)c1ccc(OCCCCCOc2ccc(C(=N)N)cc2)cc1 | resazurin |  | 72 h, promastigote | 1.65 µg/mL
Fc1cccc(Nc2nc(-c3ccccn3)nc3ccccc23)c1 |  | THP-1 | intracellular, amastigote | 1400 nM
C[C@@H]1[C@H](O)[C@@H](C)/C=C/C=C/C=C/C=C/C=C/C=C/C=C/[C@H](O[C@@H]2O[C@H](C)[C@@H](O)[C@H](N)[C@@H]2O)C[C@@H]2O[C@](O)(C[C@@H](O)C[C@@H](O)[C@H](O)CC[C@@H](O)C[C@@H](O)CC(=O)O[C@H]1C)C[C@H](O)[C@H]2C(=O)O | resazurin |  | promastigote | 0.19 µg/mL
C[C@@H]1[C@H](O)[C@@H](C)/C=C/C=C/C=C/C=C/C=C/C=C/C=C/[C@H](O[C@@H]2O[C@H](C)[C@@H](O)[C@H](N)[C@@H]2O)C[C@@H]2O[C@](O)(C[C@@H](O)C[C@@H](O)[C@H](O)CC[C@@H](O)C[C@@H](O)CC(=O)O[C@H]1C)C[C@H](O)[C@H]2C(=O)O |  | THP-1 | 5 days, intracellular, amastigote | 400 nM
c1ccc(-c2nc(N3CCCC3)c3ccccc3n2)nc1 | imaging | THP-1 | intracellular, amastigote | 1300 nM
